According to ChEMBL document CHEMBL4513216, “Probing the Open Global Health Chemical Diversity Library for Multistage-Active Starting Points for Next-Generation Antimalarials” (ACS Infect Dis, 2020):

Experiment: Toxicity liver stage against HepG2, at 10uM
Format: cell-based
Parameters: test concentration 10 uM, cell line HepG2-A16-CD81EGFP
Settings: human, HepG2-A16-CD81EGFP cells; read-out: INHIBITION
Outline: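 Uninfected HepG2-A16-CD81EGFP cells, 3 × 10^3 per well, 1536-well, plated on prespotted compound at 10 μM final, parasite-free screening media added to match infected plates; puromycin 10 μM positive, DMSO 0.5% negative; run in parallel with 48 h PbLuc assay at 37 °C, 5% CO2; viability by CellTiter-Glo luminescence, normalized to controls.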

| SMILES | cytotoxicity at 10 µM [%] |
| --- | --- |
| CC[C@H]1N(Cc2ccco2)CCC[C@]12CCC(=O)N2C | 4.23 |
| O=C([C@H]1CN(CCc2ccccc2)C[C@H]2OCC[C@@H]12)N1CCCO1 | -9.49 |
| COCCNC(=O)c1cnc(N(C)C)nc1C | -5.33 |
| COC(=O)c1cccn1C1CCN(Cc2cccnc2)CC1 | -25.6 |
| O=C(NC1(C(=O)O)CCCC1)C1Cc2cc(F)ccc2O1 (stereo unspecified) | -0.183 |
| Cc1noc(C)c1CN1C[C@@H]2COC[C@@H](C(=O)N3CCCO3)[C@@H]2C1 | -69.9 |
| CCn1nccc1CN(C)C(=O)Cn1cc2c(n1)c(C)nn2CC | 15.4 |
| CCOc1ncccc1C(=O)N1CCCC1c1c(C)nn(C)c1Cl (stereo unspecified) | 0.534 |
| CC(C)(C)c1nnc(CSc2ccccn2)o1 | 5.23 |
| Cc1cc(CN2CC[C@H]3C[C@@H](C)O[C@@H]3C2)no1 | -75.5 |
| Cc1cccc(NC2CCN(C(=O)Nc3ccncc3)CC2)n1 | -17.1 |
| CC(=O)NCCC1CCCCN1S(=O)(=O)c1ccc2ccccc2c1 (stereo unspecified) | -125 |
| Cc1cc(CN2CCN(C(=O)NCc3csc(C)n3)CC2)no1 | -17.6 |
| CC(C)(C)n1nnnc1CN(CCc1ccccc1)Cc1ccccc1 | 4.91 |
| CC(=O)NCCNC(=O)CN1CCCCC1Cn1cncn1 (stereo unspecified) | 2.7 |
| CC(Cn1cccn1)NC(=O)NCc1ccc(C(N)=O)cc1 (stereo unspecified) | -3.2 |
| CCN1CCC(CC(=O)NCCc2nc(C)c(Cl)s2)CC1 | -7.43 |
| CC(=O)N1CCC(=O)N(C2CCCC2)Cc2ccccc21 | -6.09 |
| O=C(NCCNc1ccccn1)NC1CCOC2(CCCCC2)C1 (stereo unspecified) | -8.8 |
| COc1cn(CC(N)=O)c(CSc2nc(C)cc(C)n2)cc1=O | -30.2 |
| Cc1cc(C(=O)N2CCCN(c3nccs3)CC2)c(C)n1C(C)C | 9.48 |
| Cc1noc(C)c1CN(C)C(=O)CCn1c(=O)n(C)c2ccccc21 | -6.67 |
| CCOc1nc2cnccc2n(CC(=O)Nc2ccccc2OC)c1=O | -15 |

| SMILES | cytotoxicity at 10 µM [%] |
| --- | --- |
| Cc1nc(N2CCOCC2)nc2c1CCN(C(=O)NC1CCCC1)CC2 | 3.41 |
| CC(c1cccnc1)N1CCN(CCCC#N)CC1 (stereo unspecified) | 10.3 |
| CC(=O)N1CCC(c2cc(C(F)(F)F)nc3nccn23)CC1 | -2.11 |
| O=C(NC1CCCCC1)C1CCCN(C(=O)Nc2ccccn2)C1 (stereo unspecified) | 3.57 |
| Cc1ccc([C@H]2CN(C(=O)CC3CCC3)C[C@@H]2N)o1 | 5.89 |
| CN(C)CCN1CCOCC2(CCCN(C(=O)Cc3ccccc3)C2)C1 (stereo unspecified) | 2.14 |
| CCOCC1CN(CC2CC2)Cc2cnn(C)c21 (stereo unspecified) | -90.4 |
| CC1=N[C@@]2(CC[C@@H]3CN(Cc4ccc(C)cc4)C[C@@H]32)C(=O)N1CC1CC1 | 1.7 |
| CCC(CC)c1cc(C(=O)N2CCN(CC(N)=O)CC2)on1 | -4.97 |
| CCn1cc(CN2CCN(CC(O)c3ccc(C)cc3C)CC2)c(C)n1 (stereo unspecified) | -0.664 |
| CC(C)c1cc(C(=O)NCCc2nc(-c3cccnc3)n[nH]2)[nH]n1 | 8.02 |
| Cc1ccc(OCC(=O)N(C)Cc2ccc(F)cc2)cn1 | 7.88 |
| CCOC1COC2(CCN(Cc3cccc(F)c3)CC2)C1 (stereo unspecified) | 5.47 |
| Cc1nc(C(=O)N2CCN(S(=O)(=O)N(C)C)CC2)c(-c2ccccc2)s1 | 3.67 |
| N#Cc1c2n(c3c(=O)[nH]cnc13)CCCC2 | 2.45 |
| COCc1nccc(C2CCCN(Cc3ccc(SC)cc3)C2)n1 (stereo unspecified) | 23.4 |
| CCNC(=O)NCc1ccc(CN2CCCC(C)C2)cc1 (stereo unspecified) | -5.03 |
| Cc1noc(C)c1C(=O)N(C)C(C)c1cccnc1 (stereo unspecified) | 0.363 |
| CCc1cnc(N2C[C@@H]3[C@@H](C(=O)NCC(C)C)CCS(=O)(=O)[C@@H]3C2)nc1 | -135 |
| Cc1cc(NCCOCCS(C)(=O)=O)nc2ccccc12 | 4.4 |
| Cc1nnc2n1CCN(C(=O)CN(C)Cc1ccccc1)C2 | -4.56 |
| Cc1ccc2c(c1)C1(CCNCC1)CC2NC1CC1 (stereo unspecified) | -117 |
| CS(=O)(=O)N1CCC2(CC1)CC(CC(=O)NC1CC1)c1ccccc12 (stereo unspecified) | -0.105 |

| SMILES | cytotoxicity at 10 µM [%] |
| --- | --- |
| COc1ccc(N(c2ccccc2)c2ccc(C(=O)O)s2)cc1 | -1.5 |
| COCCn1/c(=N/C(=O)C(C)C)sc2cc(Cl)ccc21 | -5.26 |
| O=C(Nc1cccnc1)C1CCN(c2cc(-n3ccnc3)ncn2)CC1 | -3.3 |
| CCCNC(=O)C1CCN(CC2(O)CCC(C)CC2)CC1 (stereo unspecified) | 4.55 |
| CC(C)C(NC(=O)NCCNc1ncccn1)c1cccs1 (stereo unspecified) | 2.71 |
| O=c1[nH]c2c(c(=O)n1C1CCCCC1)CCC2Nc1ccc(Cl)cc1 (stereo unspecified) | 9.78 |
| CC(C)c1noc(CCCC(=O)NC(C)c2ccccn2)n1 (stereo unspecified) | -4.36 |
| O=C(NC1CCCN(CCc2ccccc2)C1)c1cnccn1 (stereo unspecified) | 7.95 |
| Cc1ccsc1CNC(=O)CC1CN(C(=O)OC(C)(C)C)C1 | -4.66 |
| CN(C)CCNC(=O)c1cc(-c2cnc(N(C)C)nc2)cn1CC1CC1 | -5.81 |
| C=C(C)CNC(=O)C1CCC(=O)N(C2CCCC2)C1 (stereo unspecified) | -3.4 |
| CN1CCN(CCNC(=O)C(OC2CCCC2)c2ccccc2)CC1 (stereo unspecified) | -9.43 |
| Cc1c[nH]nc1C1CCCN1Cc1ncc[nH]1 (stereo unspecified) | 4.99 |
| CCOc1ccccc1CCn1cc2[nH]cccc-2c1=O | 13.6 |
| Cc1cc(S(=O)(=O)NCC(C)(O)CN(C)C)c(F)cc1F (stereo unspecified) | 10 |
| Cc1ccc(OC(C)CNC(=O)c2c[nH]nn2)cc1 (stereo unspecified) | -0.0422 |
| COc1cccc2c1OCC(C(=O)N1CCN(C3CCCC3)C(=O)C1)C2 (stereo unspecified) | -4.9 |
| COc1ccccc1-c1csc(NC(=O)N2CCN(C)CC2C)n1 (stereo unspecified) | -3.24 |
| Cc1ncncc1C(=O)N1CCOC(c2nc(C(C)C)n[nH]2)C1 (stereo unspecified) | -4.98 |
| Cc1noc(C)c1NS(=O)(=O)c1cc(C(=O)O)cc(Cl)c1Cl | 6.14 |
| COc1ccccc1Nc1nc2c(s1)C(=O)CN(C(=O)CC(C)C)C2 | 61.2 |
| Cn1cc(S(=O)(=O)N2CCCC2Cn2ccnc2)cn1 (stereo unspecified) | 6.58 |
| Cn1c(C2CC2)nc2c1CCN(CC(=O)Nc1nccs1)C2 | -9.83 |

| SMILES | cytotoxicity at 10 µM [%] |
| --- | --- |
| Cc1oc2c(c1C(=O)N1CC[C@H](O)[C@]3(CCCO3)C1)CCCC2 | 2.75 |
| Cc1nc(S(=O)(=O)N2CCC3(CCCCC3)C2)cn1C | -4.2 |
| Clc1ccc(OCCc2cc(C3CCN(c4ncccn4)C3)n[nH]2)cc1 (stereo unspecified) | 7.45 |
| CC1CCN(c2ccnc3ccc(Br)cc23)CC1 | 15.4 |
| CC1CCN(CCNC(=O)c2ccccc2N2CCOCC2)CC1 | -6.05 |
| Cc1ncsc1CN1C[C@H](C(=O)N2CCCO2)[C@@H]2CCO[C@@H]2C1 | -11.6 |
| CCN(Cc1cccc2c1OCO2)CC1CCCO1 (stereo unspecified) | 3.18 |
| O=C(CC1CCCC1)N1CCCC1c1ccc(CN2CCOCC2)cn1 (stereo unspecified) | 1.37 |
| Cc1ccc2nc(C(=O)N3CC(c4cccnc4)C3)cn2c1 | -7.5 |
| CCN(Cc1cnn(C)c1)C[C@H]1CC[C@@H](Cc2cccc(CN)c2)O1 | -0.189 |
| O=C1NCCCCC1NCc1csc(-c2ccsc2)n1 (stereo unspecified) | 3.27 |
| CC(CNC(=O)N1CCN(c2ncccn2)CC1)Cc1cccs1 (stereo unspecified) | -7.9 |
| CCc1cc(-c2nccn2-c2ccccc2CN2CCOCC2)on1 | -7.91 |
| CN1CCC(N(Cc2ccccc2)C(=O)c2ccn3ccnc3c2)CC1 | 5.63 |
| Cc1cc(C(C)(O)CNC(=O)c2ccc(Br)o2)c(C)o1 (stereo unspecified) | -0.159 |
| Cc1ccc(S(=O)(=O)N2C[C@@H]3C[C@@H](NC(=O)C(C)(C)C)[C@@H]3C2)cc1 | -3.81 |
| Cc1cnn(CCNCc2ccc(OCc3ccccn3)cc2)c1 | 0.686 |
| CCc1ccccc1NCc1nc2[nH]c(C)c(C)c(=O)n2n1 | 7.98 |
| Cc1nnc(CN2CCN(C)C3(CCNC(=O)CC3)C2)s1 (stereo unspecified) | -8.22 |
| CCCn1nnnc1COC(=O)C1COc2ccc(Cl)cc2C1 (stereo unspecified) | -8.68 |
| CN(Cc1ccc(F)cc1)[C@@H]1CN(S(C)(=O)=O)C[C@H]1O | -3.22 |
| CC(C)c1cc(CN2CCN(c3cccnc3)CC2)n(C)n1 | -0.0184 |
| Cc1nc[nH]c1CN1CCOC(CCNC(=O)c2ccsc2)C1 (stereo unspecified) | -13.1 |

| SMILES | cytotoxicity at 10 µM [%] |
| --- | --- |
| CCOCCCNC(=O)c1cc(OC)c2ccoc2c1 | 6.51 |
| CCc1ncc(C(=O)N(C)Cc2cc(-c3ccncc3)no2)cn1 | -13.2 |
| CCn1cc(CN(C)S(=O)(=O)c2ccc(C)c(C)c2)cn1 | 9.65 |
| Cc1ccc(C(=O)N2CCc3ccc(=O)n(CCN(C)C)c3CC2)o1 | -2.16 |
| O=C(CSc1ccc2c(c1)OCCO2)NS(=O)(=O)C1CCCCC1 | -3.69 |
| CCOCC(=O)N1CCc2nc(C)nc(NC(C)C)c2CC1 | -98.7 |
| NC(=O)C1CNCCN1C(=O)COc1ccccc1 (stereo unspecified) | 1.6 |
| CC(C)C(C(=O)N1CCN(Cc2ccccn2)CC1)n1cncn1 (stereo unspecified) | -14.5 |
| COCCOC1CCN(C(=O)NCc2cc(C)oc2C)CC1 | -4.23 |
| CC(=O)NCC1CCC2(CCN(c3ncc(C(C)=O)c(C)n3)CC2)O1 (stereo unspecified) | -0.611 |
| COCC(=O)N[C@H]1C[C@@H](C(=O)NCCc2cccc(Cl)c2)N(C)C1 | 1.72 |
| COCCC1(C(=O)O)CCCN(C(=O)c2cc(F)ccc2OC)C1 (stereo unspecified) | -11.4 |
| CC(C)c1cc(CN2CCC(N)CC2)on1 | -10.7 |
| Cc1noc(C)c1CN1CC2(CCN(Cc3c[nH]cn3)CC2)CC1=O | 8.62 |
| Cc1ccc(CN2CCN(C3CSCCSC3)CC2CCO)o1 (stereo unspecified) | -8.51 |
| CC(C)CN1CC(C(=O)NCCOc2ccc3c(c2)OCO3)CC1=O (stereo unspecified) | -1.39 |
| CC(C(=O)NCc1cn2cc(Br)ccc2n1)S(C)(=O)=O (stereo unspecified) | -16.4 |
| Cc1ccccc1C(=O)N1CCN(c2ccc(-n3cncn3)nn2)CC1 | 50.8 |
| Cc1nnc([C@H]2C[C@@H]3CCN(Cc4cc(C)on4)C[C@H]3O2)[nH]1 | -5.03 |
